Data from ChEMBL document CHEMBL1158582, “Novel DNA intercalators without basic side chains as efficient antitumor agents: design, synthesis and evaluation of benzo-[c,d]-indol-malononitrile derivatives” (Bioorg Med Chem, 2010).
The source made the active and inactive calls. The calls are words filed in the database; no cut-off is given here.

Tests used:
Nucleic Acid [1] = assay: Induction of DNA damage-mediated relaxation of Escherichia coli super coiled pBR322 DNA assessed as formation of open circular form-2 DNA after 3 hrs under light condition by UV transilluminator; format: nucleic-acid assay
Summary of the method: (§1)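 Supercoiled pBR322 (25 ng/µL) in 20 mM Tris–HCl pH 7.5 with 50 µM compound under light irradiation for 3 h; irradiated DNA alone as control. Products resolved on 1% agarose in 0.5× TAE containing 0.5 µg/mL EB, 80 V, 1.5 h.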

Nucleic Acid [2] = assay: Induction of DNA damage-mediated relaxation of Escherichia coli super coiled pBR322 DNA assessed as formation of linear form-3 DNA after 12 hrs under dark condition by UV transilluminator; format: nucleic-acid assay
Summary of the method: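 Supercoiled pBR322 (25 ng/µL) in 20 mM Tris–HCl pH 7.5 with 50 µM compound, 12 h at 4 °C in the dark. Quenched with loading buffer; 1% agarose gel in 0.5× TAE with 0.5 µg/mL EB, 80 V, 1.5 h.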

MCF7 = assay: Cytotoxicity against human MCF7 cells after 48 hrs by MTT assay; format: functional, cell-based; conditions: MCF7, 48 h
Summary of the method: (§2)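 MTT assay, cells incubated 48 h with a range of compound concentrations. MTT (5 mg/mL in PBS) added, 3 h, formazan dissolved in lysis buffer (200 g/L SDS, 50% formamide, pH 4.7), absorbance read at 570 nm. At least three independent experiments; mean percent absorbance plotted against concentration to give IC50.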

SMMC-7721 = assay: Cytotoxicity against human SMMC7721 cells after 48 hrs by MTT assay; format: functional, cell-based; conditions: SMMC-7721, 48 h; summary of the method: as §2
Nucleic Acid [3] = assay: Binding affinity to calf thymus DNA assessed as DNA intercalation at 100 uM by UV-visible spectrophotometry; format: nucleic-acid assay; conditions: Bos taurus; 25 uM; in the assay text read “at 25 uM” for “at 100 uM”
Summary of the method: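 UV–vis titration: compound fixed at 25 µM, CT DNA concentration increased; bathochromic shift and hypochromicity taken as the sign of intercalation, isosbestic point followed.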

Nucleic Acid [4] = assay: Induction of DNA damage-mediated relaxation of Escherichia coli super coiled pBR322 DNA assessed as formation of linear form-3 DNA after 3 hrs under light condition by UV transilluminator; format: nucleic-acid assay; summary of the method: as §1
Nucleic Acid [5] = assay: Binding affinity to DNA assessed as decrease in ethidium bromide fluorescence at 5 uM by fluorescence spectroscopy; format: nucleic-acid assay
Summary of the method: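 Fluorescence displacement of ethidium bromide bound to DNA; loss of EB fluorescence taken as displacement by the test agent. Compound alone with DNA measured as a control for the compound's own fluorescence.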

Nucleic Acid [6] = assay: Binding affinity to calf thymus DNA assessed as increase in DNA viscosity by viscometric titration; format: nucleic-acid assay; conditions: Bos taurus
Summary of the method: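 CT DNA sonicated 10 min and filtered through 0.45 µm membrane; DNA 100 µM. Titrations in an Ubbelohde viscometer in a thermostated bath held at 25 ± 0.1 °C.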

Row | Compound | Activity (Nucleic Acid [1]) | Activity (Nucleic Acid [2]) | IC50 (MCF7) [nM] | IC50 (SMMC-7721) [nM] | Activity (Nucleic Acid [3]) | Activity (Nucleic Acid [4]) | Activity (Nucleic Acid [5]) | Activity (Nucleic Acid [6])
1 | N#CC(C#N)=c1c2cccc3cccc(c32)n1CCBr | Active | Active | 5380 | 210 | – | – | – | –
2 | C#CCn1c(=C(C#N)C#N)c2cccc3cccc1c32 | Active | Active | 12500 | 728 | Active | Active | Active | Active
3 | N#CCn1c(=C(C#N)C#N)c2cccc3cccc1c32 | Active | Active | 13500 | 260 | – | Active | – | –
4 | N#CC(C#N)=c1c2cccc3cccc(c32)n1CCCCl | Active | Active | 6930 | 354 | – | – | – | –
5 | C=CCn1c(=C(C#N)C#N)c2cccc3cccc1c32 | Active | Active | 4730 | 175 | – | Active | – | –
6 | N#CC(C#N)=c1c2cccc3cccc(c32)n1C(=O)c1ccccc1 | Active | Active | 15300 | 8800 | inactive | – | – | –
7 | CC(=O)n1c(=C(C#N)C#N)c2cccc3cccc1c32 | Active | Active | 3 | 115 | Active | – | – | –
